{
  "source": "ChEMBL document CHEMBL5647697",
  "about": "“Akt inhibition synergizes with polycomb repressive complex 2 inhibition in the treatment of multiple myeloma” (2019)",
  "key": {"OPM-2/BTZ [1]": {"test_system": "OPM-2/BTZ", "assay": "Synergistic activity against human OPM-2/BTZ cells assessed as combination index preincubated in presence of 5 uM GSK126 for 72 hrs followed by compound addition at 1 uM incubated for 48 hrs by MTT assay", "assay_type": "functional"}, "NCI-H929 [2]": {"test_system": "NCI-H929", "assay": "Induction of apoptosis in human NCI-H929 cells assessed as viable cells preincubated in presence of 5 micromol/L UNC1999 for 48 hrs followed by compound addition at 2 micromol/L incubated for 12 hrs by annexin V/PI staining based flow cytometry (reference value: 95.6%)", "assay_type": "functional", "settings": "dose 2 µmol/L, at 2 µM"}, "NCI-H929 [3]": {"test_system": "NCI-H929", "assay": "Synergistic activity against human NCI-H929 cells assessed as combination index […] compound addition at 0.125 uM incubated for 48 hrs by MTT assay", "assay_type": "functional", "in_short": "(§1)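 Cells were exposed to the EZH2/EZH1 inhibitor (UNC1999 or GSK126) for 72 h in total, with the Akt inhibitor added for the last 48 h. Viability was read by MTS assay relative to untreated control cells, in triplicate. The combination index for each dose pair came from isobologram analysis.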"}, "MM1.S [4]": {"test_system": "MM1.S", "assay": "Induction of apoptosis in human MM1.S cells assessed as necrotic cells preincubated in presence of 5 micromol/L UNC1999 for 48 hrs followed by compound addition at 2 micromol/L incubated for 12 hrs by annexin V/PI staining based flow cytometry (reference value: 0.17%)", "assay_type": "functional", "settings": "dose 2 µmol/L, at 2 µM"}, "OPM-2 [5]": {"test_system": "OPM-2", "assay": "Synergistic activity against human OPM-2 cells assessed as combination index preincubated in presence of 2.5 uM GSK126 for 72 hrs followed by compound addition at 2.5 uM incubated for 48 hrs by MTT assay", "assay_type": "functional"}, "MM1.S [6]": {"test_system": "MM1.S", "assay": "Downregulation of CDK1 protein expression in human MM1.S cells incubated at 0.3 to 3 micromol/L for 48 hrs by Western blot analysis", "assay_type": "functional, cell-based", "settings": "dose 0.3-3 µmol/L", "in_short": "(§2)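 MM.1S and H929 cells given TAS-117 at the indicated doses for 48 h. Protein levels assessed by immunoblot.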"}, "NCI-H929 [7]": {"test_system": "NCI-H929", "assay": "Downregulation of CDK1 protein expression in human NCI-H929 cells incubated at 0.3 to 3 micromol/L for 48 hrs by Western blot analysis", "assay_type": "functional, cell-based", "settings": "dose 0.3-3 µmol/L", "in_short": "as §2"}, "NCI-H929 [8]": {"test_system": "NCI-H929", "assay": "Upregulation of H3K27me3 protein expression in human NCI-H929 cells at 0.3 to 5 micromol/L for 6 to 48 hrs by Western blot analysis", "assay_type": "functional, cell-based", "settings": "dose 0.3-5 µmol/L, time 6-48 hrs", "in_short": "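H3K27me3 was detected by immunoblot in MM.1S and H929 cells. Cells were given graded TAS-117 for 48 h, or 5 μmol/L for the indicated times. Signal is quantified relative to the H3 loading control.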"}, "[9]": {"molecular_target": "Serine/threonine-protein kinase AKT (Homo sapiens) (UniProt P31751+Q9Y243+P31749)", "sequence (P31749 whole entry, looked up)": "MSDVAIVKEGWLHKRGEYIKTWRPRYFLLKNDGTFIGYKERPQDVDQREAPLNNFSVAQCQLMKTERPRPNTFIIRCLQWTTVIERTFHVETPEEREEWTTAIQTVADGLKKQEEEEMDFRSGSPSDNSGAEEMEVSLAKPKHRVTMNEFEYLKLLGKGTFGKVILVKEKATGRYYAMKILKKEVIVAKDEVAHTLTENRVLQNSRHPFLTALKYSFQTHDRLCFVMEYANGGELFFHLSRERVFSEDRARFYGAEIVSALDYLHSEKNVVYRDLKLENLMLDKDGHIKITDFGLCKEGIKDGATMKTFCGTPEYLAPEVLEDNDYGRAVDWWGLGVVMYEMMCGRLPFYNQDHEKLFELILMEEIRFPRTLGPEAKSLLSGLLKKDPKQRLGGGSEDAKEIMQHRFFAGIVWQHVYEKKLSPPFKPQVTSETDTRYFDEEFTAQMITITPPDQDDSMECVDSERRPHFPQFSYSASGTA", "sequence (P31751 whole entry, looked up)": "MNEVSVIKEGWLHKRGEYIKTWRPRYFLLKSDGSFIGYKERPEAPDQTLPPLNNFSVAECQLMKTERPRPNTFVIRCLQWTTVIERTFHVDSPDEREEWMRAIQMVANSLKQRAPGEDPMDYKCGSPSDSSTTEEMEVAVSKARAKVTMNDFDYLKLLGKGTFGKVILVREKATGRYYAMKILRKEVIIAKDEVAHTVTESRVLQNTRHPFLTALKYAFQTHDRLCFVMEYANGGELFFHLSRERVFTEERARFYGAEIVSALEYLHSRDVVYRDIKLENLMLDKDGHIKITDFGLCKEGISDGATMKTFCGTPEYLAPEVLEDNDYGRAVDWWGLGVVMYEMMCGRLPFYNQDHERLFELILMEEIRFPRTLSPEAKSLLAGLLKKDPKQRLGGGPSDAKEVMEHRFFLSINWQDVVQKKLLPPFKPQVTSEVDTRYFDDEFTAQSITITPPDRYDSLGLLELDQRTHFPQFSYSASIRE", "sequence (Q9Y243 whole entry, looked up)": "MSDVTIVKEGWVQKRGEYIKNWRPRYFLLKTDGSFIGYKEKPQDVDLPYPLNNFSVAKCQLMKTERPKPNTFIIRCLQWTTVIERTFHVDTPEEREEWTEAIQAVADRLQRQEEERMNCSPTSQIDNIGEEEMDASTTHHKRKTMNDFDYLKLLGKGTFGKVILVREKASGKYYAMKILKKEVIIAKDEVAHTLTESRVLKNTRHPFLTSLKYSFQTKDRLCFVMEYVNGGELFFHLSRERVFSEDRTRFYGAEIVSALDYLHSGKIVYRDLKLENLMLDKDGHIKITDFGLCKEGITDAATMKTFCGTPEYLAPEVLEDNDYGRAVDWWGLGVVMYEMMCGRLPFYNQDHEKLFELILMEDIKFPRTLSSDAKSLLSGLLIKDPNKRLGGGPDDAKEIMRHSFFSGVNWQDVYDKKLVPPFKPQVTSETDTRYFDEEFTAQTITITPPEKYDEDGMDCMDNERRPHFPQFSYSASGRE", "assay": "Inhibition of Akt phosphorylation in human MM1.S cells at 0.3 to 5 micromol/L for 6 to 48 hrs by Western blot analysis", "assay_type": "cell-based", "settings": "dose 0.3-5 µmol/L, time 6-48 hrs", "in_short": "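MM.1S and H929 cells were treated with graded doses for 48 h, or with 5 μmol/L for the stated times. Lysates were immunoblotted, with GAPDH, total Akt and H3 as loading controls.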"}, "NCI-H929 [10]": {"test_system": "NCI-H929", "assay": "Induction of apoptosis in human NCI-H929 cells assessed as late apoptotic cells at 2 micromol/L incubated for 12 hrs by annexin V/PI staining based flow cytometry (reference value: […]%)", "assay_type": "functional", "settings": "dose 2 µmol/L"}, "MM1.S [11]": {"test_system": "MM1.S", "assay": "Downregulation of EZH2 mRNA expression in human MM1.S cells transduced with EZH1 at 0.3 micromol/L after 24 hrs by qRT-PCR analysis", "assay_type": "functional, cell-based", "settings": "dose 0.3 µmol/L", "in_short": "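EZH1-shRNA or shLuc lentivirus-transduced MM.1S cells treated with TAS-117 at the indicated doses for 24 h. EZH2 mRNA by RT-qPCR, fold change normalized to GAPDH.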"}, "MM1.S [12]": {"test_system": "MM1.S", "assay": "Downregulation of H3K27me3 levels in human MM1.S cells […] at 0.3 micromol/L after 48 hrs by Western blot analysis relative to control", "assay_type": "functional, cell-based", "settings": "dose 0.3 µmol/L", "in_short": "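MM.1S cells transduced with lentiviral shRNA against EZH1 or luciferase, then treated with TAS-117 at the indicated doses for 48 h. H3K27me3 immunoblot with H3 as loading control.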"}, "OPM-2/BTZ [13]": {"test_system": "OPM-2/BTZ", "assay": "Downregulation of E2F1 mRNA expression in human OPM-2/BTZ cells incubated at 0.3 to 3 micromol/L for 48 hrs by qRT-PCR analysis", "assay_type": "functional, cell-based", "settings": "dose 0.3-3 µmol/L"}, "NCI-H929 [14]": {"test_system": "NCI-H929", "assay": "Upregulation of CDKN1B mRNA expression in human NCI-H929 cells at 1 micromol/L after 24 hrs by qRT-PCR analysis", "assay_type": "functional, cell-based", "settings": "dose 1.0 µmol/L", "in_short": "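Cells were exposed to 1 μmol/L TAS-117 for 24 h. mRNA of FOXO3, FOXO4, BIM and CDKN1B was measured by qRT-PCR in H929 cells. Fold change is relative to the untreated control after normalization to GAPDH. Data are SD of triplicates.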"}, "MM1.S [15]": {"test_system": "MM1.S", "assay": "Downregulation of E2F1 protein expression in human MM1.S cells incubated at 0.3 to 3 micromol/L for 48 hrs by Western blot analysis", "assay_type": "functional, cell-based", "settings": "dose 0.3-3 µmol/L", "in_short": "as §2"}, "MM1.S [16]": {"test_system": "MM1.S", "assay": "Synergistic activity against human MM.1S cells assessed as combination index […] at 0.25 uM incubated for 48 hrs by […]", "assay_type": "functional", "in_short": "as §1"}, "MM1.S [17]": {"test_system": "MM1.S", "assay": "Downregulation of cyclin D1 protein expression in human MM1.S cells incubated at 0.3 to 3 micromol/L for 48 hrs by Western blot analysis", "assay_type": "functional, cell-based", "settings": "dose 0.3-3 µmol/L", "in_short": "as §2"}, "OPM-2/BTZ [18]": {"test_system": "OPM-2/BTZ", "assay": "Synergistic activity against human OPM-2/BTZ cells assessed as combination index preincubated in presence of 2.5 uM UNC1999 for 72 hrs followed by compound addition at 2 uM incubated for 48 hrs by MTT assay", "assay_type": "functional"}, "OPM-2 [19]": {"test_system": "OPM-2", "assay": "Synergistic activity against human OPM-2 cells assessed as combination index preincubated in presence of 1.25 uM UNC1999 for 72 hrs followed by compound addition at 5 uM incubated for 48 hrs by MTT assay", "assay_type": "functional"}, "NCI-H929 [20]": {"test_system": "NCI-H929", "assay": "Cytotoxicity against human NCI-H929 cells assessed as reduction in cell viability at 0.3125 to 10 micromol/L after 48 hrs by MTS assay", "assay_type": "functional, cell-based", "settings": "dose 0.3125-10 µmol/L", "in_short": "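Seven myeloma lines (MM.1S, H929, OPM2/BTZ among them) exposed to TAS-117 at increasing concentrations up to 10 μmol/L for 48 h. Viability read by MTS against an untreated control; mean ± SD of triplicates.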"}, "MM1.S [21]": {"test_system": "MM1.S", "assay": "Induction of apoptosis in human MM1.S cells assessed as early apoptotic cells at 2 micromol/L incubated for 12 hrs by annexin V/PI staining based flow cytometry (reference value: 8.03%)", "assay_type": "functional", "settings": "dose 2 µmol/L, at 2 µM"}, "OPM-2/BTZ [22]": {"test_system": "OPM-2/BTZ", "assay": "Synergistic activity against human OPM-2/BTZ cells assessed as combination index preincubated in presence of 1.25 uM UNC1999 for 72 hrs followed by compound addition at 2 uM incubated for 48 hrs by MTT assay", "assay_type": "functional"}, "NCI-H929 [23]": {"test_system": "NCI-H929", "assay": "Synergistic activity against human NCI-H929 cells assessed as combination index […] at 0.25 uM incubated for 48 hrs by […]", "assay_type": "functional", "in_short": "as §1"}, "MM1.S [24]": {"test_system": "MM1.S", "assay": "Synergistic activity against human MM.1S cells assessed as combination index […] in presence of 5 uM UNC1999 for 72 hrs […] at 0.25 uM incubated for 48 hrs by MTT assay", "assay_type": "functional", "in_short": "as §1"}, "OPM-2/BTZ [25]": {"test_system": "OPM-2/BTZ", "assay": "Synergistic activity against human OPM-2/BTZ cells assessed as combination index preincubated in presence of 1.25 uM GSK126 for 72 hrs followed by compound addition at 2 uM incubated for 48 hrs by MTT assay", "assay_type": "functional"}},
  "note": "The source made the active and inactive calls. No cut-off for these calls is given here.",
  "data": [
    {"smiles": "C[C@]1(O)C[C@@](N)(c2ccc(-c3nc4n(c3-c3ccccc3)COc3ccncc3-4)cc2)C1", "note": "[PIFUSERTIB]", "values": [
      {"measurement": "CI", "setting": "OPM-2/BTZ [1]", "value": 1.274},
      {"measurement": "Activity", "setting": "NCI-H929 [2]", "value": 70.4, "unit": "%"},
      {"measurement": "CI", "setting": "NCI-H929 [3]", "value": 0.858},
      {"measurement": "Activity", "setting": "MM1.S [4]", "value": 1.04, "unit": "%"},
      {"measurement": "CI", "setting": "OPM-2 [5]", "value": 2.563},
      {"measurement": "Activity", "setting": "MM1.S [6]", "value": "Active"},
      {"measurement": "Activity", "setting": "NCI-H929 [7]", "value": "Active"},
      {"measurement": "Activity", "setting": "NCI-H929 [8]", "value": "Active"},
      {"measurement": "inhibition", "setting": "[9]", "value": "Active"},
      {"measurement": "Activity", "setting": "NCI-H929 [10]", "value": 3.42, "unit": "%"},
      {"measurement": "Activity", "setting": "MM1.S [11]", "value": "Active"},
      {"measurement": "Activity", "setting": "MM1.S [12]", "value": "Active"},
      {"measurement": "Activity", "setting": "OPM-2/BTZ [13]", "value": "Active"},
      {"measurement": "Activity", "setting": "NCI-H929 [14]", "value": "Active"},
      {"measurement": "Activity", "setting": "MM1.S [15]", "value": "Active"},
      {"measurement": "CI", "setting": "MM1.S [16]", "value": 0.826},
      {"measurement": "Activity", "setting": "MM1.S [17]", "value": "Active"},
      {"measurement": "CI", "setting": "OPM-2/BTZ [18]", "value": 0.483},
      {"measurement": "CI", "setting": "OPM-2 [19]", "value": 1.743},
      {"measurement": "Activity", "setting": "NCI-H929 [20]", "value": "Active"},
      {"measurement": "Activity", "setting": "MM1.S [21]", "value": 9.49, "unit": "%"},
      {"measurement": "CI", "setting": "OPM-2/BTZ [22]", "value": 0.395},
      {"measurement": "CI", "setting": "NCI-H929 [23]", "value": 0.778},
      {"measurement": "CI", "setting": "MM1.S [24]", "value": 0.237},
      {"measurement": "CI", "setting": "OPM-2/BTZ [25]", "value": 0.203}
    ]}
  ]
}
